Source: ChEMBL document CHEMBL4622949, “A chalcone derivative binds a putative allosteric site of YopH: Inhibition of a virulence factor of Yersinia” (Bioorg Med Chem Lett, 2020)
Calls of active or inactive are those of the source. The rule behind the calls is not given here.

What was measured:
[1] = target: T1, Tyrosine-protein phosphatase non-receptor type 22 (Homo sapiens, UniProt Q9Y2R2); experiment: Inhibition of LYP (unknown origin) at 25 uM using pNPP as substrate relative to control
T1 sequence (Q9Y2R2 whole entry): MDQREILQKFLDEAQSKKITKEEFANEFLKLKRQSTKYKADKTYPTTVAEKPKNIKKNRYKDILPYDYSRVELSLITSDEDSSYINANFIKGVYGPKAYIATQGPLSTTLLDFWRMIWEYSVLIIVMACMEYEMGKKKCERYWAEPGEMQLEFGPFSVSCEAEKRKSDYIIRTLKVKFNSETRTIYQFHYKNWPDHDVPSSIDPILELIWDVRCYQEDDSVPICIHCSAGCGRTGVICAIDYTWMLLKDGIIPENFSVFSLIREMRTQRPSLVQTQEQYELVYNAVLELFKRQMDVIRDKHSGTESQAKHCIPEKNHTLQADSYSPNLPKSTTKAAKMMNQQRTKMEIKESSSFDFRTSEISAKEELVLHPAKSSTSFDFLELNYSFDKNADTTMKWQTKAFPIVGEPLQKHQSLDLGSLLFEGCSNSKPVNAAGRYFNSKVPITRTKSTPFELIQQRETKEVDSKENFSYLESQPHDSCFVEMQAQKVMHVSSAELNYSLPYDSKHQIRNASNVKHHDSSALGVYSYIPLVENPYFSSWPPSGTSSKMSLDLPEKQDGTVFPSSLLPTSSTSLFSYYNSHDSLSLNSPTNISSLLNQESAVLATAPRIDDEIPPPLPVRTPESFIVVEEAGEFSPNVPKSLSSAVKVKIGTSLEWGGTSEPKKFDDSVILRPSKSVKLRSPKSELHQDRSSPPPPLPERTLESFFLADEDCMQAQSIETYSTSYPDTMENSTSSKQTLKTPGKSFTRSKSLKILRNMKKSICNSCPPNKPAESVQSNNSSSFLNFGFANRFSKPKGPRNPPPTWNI

[2] = target: Tyrosine-protein phosphatase YopH (Yersinia enterocolitica) (UniProt P15273); experiment: Irreversible inhibition of Yersinia enterocolitica YopH assessed as enzyme recovery activity by dilution assay relative to control; parameters: scale not given: the % may be the effect or the level left
How it was run: (§1)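 Reversibility tested by preincubation and dilution: enzyme preincubated with inhibitor, then diluted, and recovered phosphatase activity expressed as a percentage of control.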

[3] = target: T2, Tyrosine-protein phosphatase YopH (Yersinia enterocolitica, UniProt P15273); experiment: Non-competitive mixed inhibition of Yersinia enterocolitica YopH assessed as inhibition constant
How it was run: (§2)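 Kinetic parameters were derived from Michaelis–Menten plots of YopH activity with and without inhibitor. Ki and α were obtained from a non-competitive mixed-inhibition analysis. Results are means ± SD of three independent experiments.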

[4] = target: T2, Tyrosine-protein phosphatase YopH; experiment: Inhibition of recombinant Yersinia enterocolitica YopH assessed as reduction in conversion of pNPP to nitrophenol and inorganic phosphate using pNPP as substrate by microplate reader assay
How it was run: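 Recombinant YopH phosphatase activity was measured in vitro. Values are the average of individual means ± SD from three independent experiments.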

[5] = target: T2, Tyrosine-protein phosphatase YopH; experiment: Non-competitive mixed inhibition of Yersinia enterocolitica YopH assessed as inhibition constant for enzyme-substrate complex; how it was run: as §2
[6] = target: T1, Tyrosine-protein phosphatase non-receptor type 22; experiment: Competitive inhibition of LYP (unknown origin) assessed as inhibition constant using varying level of pNPP as substrate by Lineweaver-Burk plot analysis
[7] = target: T3, Phosphotyrosine protein phosphatase (Mycobacterium tuberculosis, UniProt A0A045ISB3); experiment: Competitive inhibition of Mycobacterium tuberculosis PtpB assessed as inhibition constant using varying level of pNPP as substrate by Lineweaver-Burk plot analysis
T3 sequence (A0A045ISB3 whole entry): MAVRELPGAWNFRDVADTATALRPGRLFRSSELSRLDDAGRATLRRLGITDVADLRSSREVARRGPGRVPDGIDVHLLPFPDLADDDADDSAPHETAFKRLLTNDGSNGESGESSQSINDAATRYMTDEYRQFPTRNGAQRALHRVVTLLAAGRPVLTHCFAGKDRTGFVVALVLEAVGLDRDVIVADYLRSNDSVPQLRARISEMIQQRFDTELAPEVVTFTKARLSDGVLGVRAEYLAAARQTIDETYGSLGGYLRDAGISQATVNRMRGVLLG

Yersinia enterocolitica = experiment: Antibacterial activity against Yersinia enterocolitica assessed as inhibition of bacterial growth at 8 to 250 uM after 48 hrs relative to control; format: functional
[8] = target: T2, Tyrosine-protein phosphatase YopH; experiment: Non-competitive inhibition of Yersinia enterocolitica YopH assessed as inhibition constant using varying level of pNPP as substrate by Lineweaver-Burk plot analysis
[9] = target: T4, Tyrosine-protein phosphatase non-receptor type 1 (Homo sapiens, UniProt P18031); experiment: Reversible inhibition of human PTP1B assessed as enzyme recovery activity by dilution assay relative to control; parameters: scale not given: the % may be the effect or the level left; how it was run: as §1
T4 sequence (P18031 whole entry): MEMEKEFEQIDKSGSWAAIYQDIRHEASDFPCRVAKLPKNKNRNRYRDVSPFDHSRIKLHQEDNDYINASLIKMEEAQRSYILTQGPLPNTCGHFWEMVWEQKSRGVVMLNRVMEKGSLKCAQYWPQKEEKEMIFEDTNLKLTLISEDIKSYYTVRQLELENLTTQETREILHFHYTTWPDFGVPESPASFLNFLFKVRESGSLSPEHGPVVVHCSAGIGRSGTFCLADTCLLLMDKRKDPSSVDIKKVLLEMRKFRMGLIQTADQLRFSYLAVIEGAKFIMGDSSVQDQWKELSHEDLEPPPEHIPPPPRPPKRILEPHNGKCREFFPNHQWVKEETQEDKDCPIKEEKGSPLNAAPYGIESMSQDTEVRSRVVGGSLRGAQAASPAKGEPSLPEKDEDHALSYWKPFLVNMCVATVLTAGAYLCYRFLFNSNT

[10] = target: Tyrosine-protein phosphatase YopH (Yersinia enterocolitica) (UniProt P15273); experiment: Binding affinity of Yersinia enterocolitica YopH assessed as structural changes in protein by measuring emission spectra by fluorescence assay
How it was run: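 Intrinsic fluorescence emission spectrum of YopH (λmax 328 nm) recorded in the presence of ligand; quenching and any shift in λmax monitored as the read-out for structural change.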

[11] = target: T5, Low molecular weight protein-tyrosine phosphatase A (Mycobacterium tuberculosis, UniProt P9WIA1); experiment: Non-competitive inhibition of Mycobacterium tuberculosis PtpA assessed as inhibition constant using varying level of pNPP as substrate by Lineweaver-Burk plot analysis
T5 sequence (P9WIA1 whole entry): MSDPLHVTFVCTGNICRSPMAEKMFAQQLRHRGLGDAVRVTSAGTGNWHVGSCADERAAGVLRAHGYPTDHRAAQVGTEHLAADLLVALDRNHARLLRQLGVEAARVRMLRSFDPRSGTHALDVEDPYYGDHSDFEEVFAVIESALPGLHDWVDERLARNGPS

[12] = target: T3, Phosphotyrosine protein phosphatase; experiment: Inhibition of Mycobacterium tuberculosis PtpB
How it was run: (§3)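 Inhibition of the PTP panel, run in three independent experiments. Values are the average of the individual means ± SD.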

[13] = target: T1, Tyrosine-protein phosphatase non-receptor type 22; experiment: Reversible inhibition of LYP (unknown origin) assessed as enzyme recovery activity by dilution assay relative to control; parameters: scale not given: the % may be the effect or the level left; how it was run: as §1
[14] = target: T2, Tyrosine-protein phosphatase YopH; experiment: Inhibition of Yersinia enterocolitica YopH; how it was run: as §3
[15] = Selectivity index, ratio of IC50 for Mycobacterium tuberculosis PtpA to IC50 for LYP (unknown origin) using pNPP as substrate
[16] = target: T6, Low molecular weight protein-tyrosine phosphatase A (Mycobacterium tuberculosis) (UniProt P9WIA1); experiment: Reversible inhibition of Mycobacterium tuberculosis PtpA assessed as enzyme recovery activity by dilution assay relative to control; parameters: scale not given: the % may be the effect or the level left; how it was run: as §1
T6 sequence (whole entry): T5 sequence (P9WIA1 whole entry)

[17] = target: T7, Tyrosine-protein phosphatase non-receptor type 12 (Homo sapiens, UniProt Q05209); experiment: Reversible inhibition of PTP-PEST (unknown origin) assessed as enzyme recovery activity by dilution assay relative to control; parameters: scale not given: the % may be the effect or the level left; how it was run: as §1
T7 sequence (Q05209 whole entry): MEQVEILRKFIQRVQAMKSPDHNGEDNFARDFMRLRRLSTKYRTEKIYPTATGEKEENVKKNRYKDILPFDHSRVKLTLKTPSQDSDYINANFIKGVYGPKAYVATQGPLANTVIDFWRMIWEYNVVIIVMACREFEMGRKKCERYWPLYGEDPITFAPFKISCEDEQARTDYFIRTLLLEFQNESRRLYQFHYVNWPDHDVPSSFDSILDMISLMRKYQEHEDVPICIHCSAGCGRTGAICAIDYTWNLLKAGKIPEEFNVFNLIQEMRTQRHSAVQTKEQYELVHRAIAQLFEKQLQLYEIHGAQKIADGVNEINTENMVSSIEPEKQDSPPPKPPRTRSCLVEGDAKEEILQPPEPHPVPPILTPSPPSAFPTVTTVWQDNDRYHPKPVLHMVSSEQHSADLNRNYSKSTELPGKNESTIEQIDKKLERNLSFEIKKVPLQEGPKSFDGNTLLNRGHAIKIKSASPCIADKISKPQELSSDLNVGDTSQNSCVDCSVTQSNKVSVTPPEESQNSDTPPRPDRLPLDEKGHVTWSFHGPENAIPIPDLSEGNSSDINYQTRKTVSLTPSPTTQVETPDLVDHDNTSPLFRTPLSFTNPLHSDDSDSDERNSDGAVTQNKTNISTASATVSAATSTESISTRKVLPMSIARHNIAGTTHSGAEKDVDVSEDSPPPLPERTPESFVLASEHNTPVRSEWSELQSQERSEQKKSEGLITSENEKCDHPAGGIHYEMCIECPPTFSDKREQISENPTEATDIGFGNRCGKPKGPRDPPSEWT

[18] = target: Tyrosine-protein phosphatase YopH (Yersinia enterocolitica) (UniProt P15273); experiment: Potency index, ratio of chicoric-acid IC50 to test compound IC50 for inhibition of Yersinia enterocolitica YopH
[19] = Selectivity index, ratio of IC50 for PTP-PEST (unknown origin) to IC50 for LYP (unknown origin) using pNPP as substrate; settings: human
[20] = Selectivity index, ratio of IC50 for human PTP1B to IC50 for LYP (unknown origin) using pNPP as substrate
[21] = Selectivity index, ratio of IC50 for Yersinia enterocolitica YopH to IC50 for LYP (unknown origin) using pNPP as substrate
[22] = target: T7, Tyrosine-protein phosphatase non-receptor type 12; experiment: Competitive inhibition of PTP-PEST (unknown origin) assessed as inhibition constant using varying level of pNPP as substrate by Lineweaver-Burk plot analysis
[23] = target: T7, Tyrosine-protein phosphatase non-receptor type 12; experiment: Inhibition of PTP-PEST (unknown origin); how it was run: as §3
[24] = target: T1, Tyrosine-protein phosphatase non-receptor type 22; experiment: Inhibition of LYP (unknown origin) using pNPP as substrate
[25] = Selectivity index, ratio of IC50 for Mycobacterium tuberculosis PtpB to IC50 for LYP (unknown origin) using pNPP as substrate
[26] = target: T4, Tyrosine-protein phosphatase non-receptor type 1; experiment: Inhibition of human PTP1B; how it was run: as §3
[27] = target: T5, Low molecular weight protein-tyrosine phosphatase A; experiment: Inhibition of Mycobacterium tuberculosis PtpA; how it was run: as §3
[28] = target: T4, Tyrosine-protein phosphatase non-receptor type 1; experiment: Non-competitive inhibition of human PTP1B assessed as inhibition constant using varying level of pNPP as substrate by Lineweaver-Burk plot analysis
[29] = target: T8, Phosphotyrosine protein phosphatase (Mycobacterium tuberculosis) (UniProt A0A045ISB3); experiment: Reversible inhibition of Mycobacterium tuberculosis PtpB assessed as enzyme recovery activity by dilution assay relative to control; parameters: scale not given: the % may be the effect or the level left; how it was run: as §1
T8 sequence (whole entry): T3 sequence (A0A045ISB3 whole entry)

[30] = target: Tyrosine-protein phosphatase YopH (Yersinia enterocolitica) (UniProt P15273); experiment: Binding affinity of Yersinia enterocolitica YopH assessed as protein stabilization by measuring change in melting temperature by thermal denaturation assay
How it was run: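 YopH thermal denaturation profile recorded with and without ligand at 50 µM; melting temperature (Tm) compared between the two.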

T2 sequence (P15273 whole entry): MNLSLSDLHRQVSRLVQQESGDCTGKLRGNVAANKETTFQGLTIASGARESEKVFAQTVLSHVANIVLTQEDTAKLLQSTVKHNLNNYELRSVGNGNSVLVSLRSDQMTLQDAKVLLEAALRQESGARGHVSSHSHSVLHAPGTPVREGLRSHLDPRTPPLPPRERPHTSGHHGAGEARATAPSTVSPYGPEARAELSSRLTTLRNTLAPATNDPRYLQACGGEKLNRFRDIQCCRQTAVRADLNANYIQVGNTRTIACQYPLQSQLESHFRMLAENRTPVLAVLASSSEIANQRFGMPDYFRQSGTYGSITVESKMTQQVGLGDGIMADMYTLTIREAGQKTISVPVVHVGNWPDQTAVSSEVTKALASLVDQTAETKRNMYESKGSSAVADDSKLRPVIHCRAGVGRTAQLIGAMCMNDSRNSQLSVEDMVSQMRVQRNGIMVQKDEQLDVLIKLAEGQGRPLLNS
Chain of Tyrosine-protein phosphatase YopH (Yersinia enterocolitica) (P15273 whole entry): as above

O=C(O)c1ccc(/C=C/C(=O)n2ccnc2)cc1
inhibition at 25 µM [1]: 25.7%

COc1cccc(C(=O)/C=C/c2ccc(C(=O)O)cc2)c1
inhibition at 25 µM [1]: 6.8%

COc1ccccc1C(=O)/C=C/c1ccc(C(=O)O)cc1
inhibition at 25 µM [1]: 13%

COc1ccc(C(=O)/C=C/c2ccc(C(=O)O)cc2)cc1
inhibition at 25 µM [1]: 8.4%

O=C1COc2ccc(C(=O)/C=C/c3ccc(C(=O)O)cc3)cc2N1
inhibition at 25 µM [1]: 33.2%

COc1ccc(C(=O)/C=C/c2ccc(C(=O)O)cc2)cc1OC
inhibition at 25 µM [1]: 4.2%

O=C(/C=C/c1ccc(O)c(O)c1)O[C@@H](C(=O)O)[C@@H](OC(=O)/C=C/c1ccc(O)c(O)c1)C(=O)O [CICHORIC ACID]
Activity [2]: 0.6%
Ki [3]: 68.3 µM
IC50 [4]: 379 µM
Ki [5]: 12.5 µM

COc1cc(OC)cc(C(=O)/C=C/c2ccc(C(=O)O)cc2)c1
inhibition at 25 µM [1]: 4.6%

O=C(O)c1ccc(/C=C/C(=O)c2ccc(Br)cc2)cc1
inhibition at 25 µM [1]: 15.7%

O=C(O)c1ccc(/C=C/C(=O)c2cccc([N+](=O)[O-])c2)cc1
Ki [6]: 1.9 µM
Ki [7]: 0.4 µM
inhibition (INH) (Yersinia enterocolitica): 20%
Ki [8]: 1 µM
Activity [9]: 45%
inhibition at 25 µM [1]: 57.9%
Activity [2]: 10%
Activity [10]: inactive
Ki [11]: 0.8 µM
IC50 [12]: 2.3 µM
Activity [13]: 76%
IC50 [14]: 2.6 µM
Ratio IC50 [15]: 0.26
Activity [16]: 76%
Activity [17]: 71%
Ratio IC50 [18]: 145
Ratio IC50 [19]: 0.94
Ratio IC50 [20]: 0.28
Ratio IC50 [21]: 0.22
Ki [22]: 1 µM
IC50 [23]: 10.9 µM
IC50 [24]: 11.5 µM
Ratio IC50 [25]: 0.19
IC50 [26]: 3.2 µM
IC50 [27]: 3 µM
Ki [28]: 1.4 µM
Activity [29]: 81%
ΔTm [30]: 1.5 °C
